Experimental data published in paper PMC6859084 (Drug Design, Development and Therapy, 2019).
Like-named read-outs stand apart in the source and are kept apart here.

Key:
[1] = Pharmacokinetics after single oral dose of FDC or loose combination; format: in vivo, human; conditions: FDC to loose combination
Outline: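 Healthy subjects, randomized open-label two-period crossover with 14-day washout, fasted overnight, single oral dose with 200 mL water. Heparinized blood drawn pre-dose to 72 h, centrifuged 1,800 rpm 8 min at 4°C, plasma mixed 1:1 with 5% formic acid, stored −70°C. LC-MS/MS (C18, positive ESI, MRM), validated 0.5–200 ng/mL. Non-compartmental parameters; log-transformed GMR from linear mixed-effects model.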

[2] = previously reported; cited from earlier work
[3] = tested on: LDL-C; conditions: cited from earlier work

Structure (SMILES)	AUClast Geometric Mean Ratio (90% CI) [1]	Cmax Geometric Mean Ratio (90% CI) [1]	half-life [2] [h]	LDL-C reduction ([3]; first week after rosuvastatin administration) [%]	LDL-C reduction ([3]; second week after rosuvastatin administration) [%]
N[C@@H](CC(=O)N1CCc2c(nc(C(F)(F)F)nc2C(F)(F)F)C1)CN1CC(F)(F)CCC1=O [Gemigliptin]	1.02 (0.96–1.09)	1.08 (0.99–1.18)	17	–	–
CC(C)c1nc(N(C)S(C)(=O)=O)nc(-c2ccc(F)cc2)c1/C=C/[C@@H](O)C[C@@H](O)CC(=O)O [Rosuvastatin]	1.02 (0.95–1.09)	1.09 (0.96–1.22)	–	64	90
